Molecules are shown by their SMILES.

Data on ten compounds can be found in ChEMBL document CHEMBL1158388, “Preparation of spermine conjugates with acidic retinoids with potent ribonuclease P inhibitory activity” (Eur J Med Chem, 2009).

The experiment in a line: Inhibition of Dictyostelium discoideum AX2 RNase P by double reciprocal plot. In short, it runs like this: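 RNase P purified from D. discoideum wild-type cells; 37 °C reactions in buffer D (50 mM Tris/HCl pH 7.6, 10 mM NH4Cl, 5 mM MgCl2, 5 mM DTT) with 2–5 fmol in vitro labeled S. pombe pre-tRNASer transcript and 1.3 µg enzyme-fraction protein, 10% DMSO; stopped with formamide/EDTA dye. Ki from slopes of 1/v vs 1/[pre-tRNA] plots replotted against inhibitor concentration.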

Take `CC1=C(/C=C/C(C)=C/C=C/C(C)=C\C(=O)O)C(C)(C)CCC1` [ISOTRETINOIN]: the Ki (usually a dissociation constant, usually derived from enzyme kinetics or from competition with a known ligand) was found to be 20 µM. In other words, the double-digit micromolar range. `CCS(=O)(=O)c1ccc(/C=C(\C)c2ccc3c(c2)C(C)(C)CCC3(C)C)cc1` [ETAROTENE] showed a Ki of 3600 µM. `CC1=C(/C=C/C(C)=C/C=C/C(C)=C/CO)C(C)(C)CCC1` [RETINOL] registered a Ki of 1480 µM. Compared with the last compound, the Ki is about 2.4-fold lower. As to `COc1cc(C)c(/C=C/C(C)=C/C=C/C(C)=C/C(=O)NCCCNCCCCNCCCN)c(C)c1C` [N1-Acitretinylspermine], the Ki came to 2.45 µM. This Ki is about 600-fold lower than that of the compound before. For the compound `C/C(=C\c1ccc(C(=O)O)cc1)c1ccc2c(c1)C(C)(C)CCC2(C)C`, the inhibition constant Ki stood at 45 µM. `CC1=C(/C=C/C(C)=C/C=C/C(C)=C/C(=O)NCCCNCCCCNCCCN)C(C)(C)CCC1` yielded an inhibition constant (Ki) of 2.4 µM. `CCOC(=O)c1ccc(/C=C(\C)c2ccc3c(c2)C(C)(C)CCC3(C)C)cc1` [AROTINOID] returned a Ki of 4350 µM. `CC1=C(/C=C/C(C)=C/C=C/C(C)=C/C(=O)O)C(C)(C)CCC1` [TRETINOIN]: the Ki was 15 µM. Take `CC1=C(/C=C/C(C)=C/C=C/C(C)=C/C(=O)N(CCCN)CCCCN(CCCN)C(=O)/C=C(C)/C=C/C=C(C)/C=C/C2=C(C)CCCC2(C)C)C(C)(C)CCC1`: affinity was put at a Ki of 1.1 µM. As to `COc1cc(C)c(/C=C/C(C)=C/C=C/C(C)=C/C(=O)O)c(C)c1C` [ACITRETIN], the Ki came out at 8 µM. Against the preceding compound, the Ki is about 7.3-fold higher.
